Source: PMC6586034 (Clinical Pharmacology in Drug Development, 2018)
Entries after “also recorded” stand apart in the source; their conditions may differ. Where two headings read alike, the source gives them in different places. Values belong to the compound of their own block, whether it stands above or below them.

Tests used:
[1] = tested on: URAT1; settings: cited from earlier work; for URAT1 activity: metabolites of verinurad
[2] = human; cited from earlier work
[3] = tested on: serum urate (sUA); assay: Serum urate pharmacodynamics; format: in vivo, human; settings: for Change in sUA at 24 hours: steady state, 24 hours postdose
In short: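 Healthy men were dosed orally once daily, each drug alone for 7 days, and serum was sampled predose to 24 h postdose on days 1, 7, 14 and 21. A central laboratory assayed serum urate. Baseline was the mean of all day −1 values. Maximum percentage change from baseline was taken per subject and averaged per group. A mixed-effects model used treatment as fixed effect, baseline as covariate and subject as random effect.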

[4] = Safety/tolerability; format: in vivo, human; settings: for Subjects with an increase from baseline in serum creatinine (sCr): none had sCr ≥1.5 × baseline; for Tolerability: multiple once-daily oral doses, alone or in combination, healthy adult males
[5] = tested on: uric acid; assay: Urinary uric acid pharmacodynamics; format: in vivo, human; settings: arithmetic mean (95%CI); for AeUR, % Change From baseline / CLUR, % Change From baseline / FEUA, % Change From baseline: day 7 of treatment vs day −1
[6] = format: in vivo, human; settings: febuxostat 80 mg + verinurad 2.5 mg
[7] = format: in vivo, human; settings: for Tmax: male, human, plasma, po
In short: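 Healthy men (18–65 y, sUA ≥4.5 mg/dL) took oral doses once daily, about 30–35 min after a moderate-fat breakfast. […] Plasma was sampled predose to 24 h on days 7, 14 and 21. Acetonitrile precipitation with deuterated internal standard, then LC/MS/MS (LLOQ 0.100 ng/mL). Log GMRs (90% CI) for single agent vs day 14 came from a mixed-effects model.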

[8] = format: in vivo, human
In short: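 Urine was collected as total catch over 0–6, 6–12 and 12–24 h postdose on days 7 (alone), 14 (combination) and 21, under once-daily oral dosing in healthy men. Verinurad was measured by LC/MS/MS, linear 2.00–1000 ng/mL. Ae0-24, fe0-24 and CLR0-24 were derived. Log-transformed parameters were compared as geometric mean ratios with 90% CI using a mixed-effects model (treatment fixed, subject random).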

[9] = tested on: major CYPs; settings: ref Ardea Biosciences, Inc., data on file; cited from earlier work
[10] = febuxostat 40 mg once daily alone
[11] = febuxostat 80 mg once daily alone
[12] = verinurad 2.5 mg combined with febuxostat 80 mg vs alone
[13] = verinurad 2.5 mg once daily alone
[14] = verinurad 10 mg once daily alone
[15] = VERU 2.5 mg + FBX 80 mg once daily oral, day 14, geometric mean
[16] = VERU 2.5 mg + FBX 80 mg once daily oral, day 14, mean (SD)
[17] = VERU 2.5 mg once daily oral alone, day 7 or 21, geometric mean
[18] = VERU 2.5 mg once daily oral alone, day 7 or 21, mean (SD)
[19] = VERU 10 mg + FBX 40 mg once daily oral, day 14, geometric mean
[20] = VERU 10 mg + FBX 40 mg once daily oral, day 14, mean (SD)
[21] = VERU 10 mg once daily oral alone, day 7 or 21, geometric mean
[22] = VERU 10 mg once daily oral alone, day 7 or 21, mean (SD)
[23] = VERU 2.5 mg once daily, Day 7 of Treatment (0 to 24 Hours)

Compound: CC(C)(Sc1cc[n+]([O-])cc1-c1ccc(C#N)c2ccccc12)C(=O)OC1OC(C(=O)O)C(O)C(O)C1O (stereo not shown) [M8]
URAT1 activity [1]: devoid of URAT1 activity | Circulating level in blood relative to verinurad [2]: equimolar to verinurad

Effect on Tmax of febuxostat [6]: remained unchanged
Compound: Cc1nc(-c2ccc(OCC(C)C)c(C#N)c2)sc1C(=O)O [febuxostat, Febuxostat, reference compound]
Maximal reduction in serum urate [3, 10]: 49% | Mean maximal change from baseline in sUA at steady state [3, 10]: −49.1% | Change in sUA at 24 hours [3, 10]: −36.9% | Maximal reduction in serum urate [3, 11]: 57% | Mean maximal change from baseline in sUA at steady state [3, 11]: −57.5% | Change in sUA at 24 hours [3, 11]: −45.4% | Subjects with an increase from baseline in serum creatinine (sCr) ([4]; febuxostat 40 mg): 1 subjects | Subjects with an increase from baseline in serum creatinine (sCr) ([4]; febuxostat 80 mg): 2 subjects | Tolerability [4]: generally well tolerated | AeUR, % Change From baseline ([5]; FBX 40 mg once daily): −64.1% | CLUR, % Change From baseline ([5]; FBX 40 mg once daily): −34.4 (−45.3 to −23.5) % | FEUA, % Change From baseline ([5]; FBX 40 mg once daily): −24.5% | AeUR, % Change From baseline ([5]; FBX 80 mg once daily): −72.4% | CLUR, % Change From baseline ([5]; FBX 80 mg once daily): −42.0 (−50.8 to −33.2) % | FEUA, % Change From baseline ([5]; FBX 80 mg once daily): −35.2%

Compound: CC(C)(Sc1ccncc1-c1ccc(C#N)c2ccccc12)C(=O)OC1OC(C(=O)O)C(O)C(O)C1O (stereo not shown) [M1]
URAT1 activity [1]: devoid of URAT1 activity | Circulating level in blood relative to verinurad [2]: equimolar to verinurad

Tmax ([7]; 2.5 mg): 4 h | Tmax ([7]; 10 mg): 2.75 h | Increase in AUC0-24 of verinurad [7, 12]: 33% | Increase in Cmax of verinurad [7, 12]: 25% | Effect on Tmax of verinurad ([7]; verinurad 2.5 mg in the presence of febuxostat 80 mg): remained unchanged | Ae0-24 of verinurad (excreted unchanged in urine) [8, 15]: 30.0 [21.6‐41.6] μg | CLR0-24 of verinurad [8, 15]: 14.4 mL/min | fe0-24 of verinurad [8, 15]: 1.20% | Ae0-24 of verinurad (excreted unchanged in urine) ([8]; VERU 2.5 mg + FBX 80 mg once daily oral, day 14, geometric mean, listed as VERU): 30.0 µg | Ae0-24 of verinurad (excreted unchanged in urine) [8, 16]: 32.3 (12.2) μg | CLR0-24 of verinurad [8, 16]: 15.4 (5.97) mL/min | fe0-24 of verinurad [8, 16]: 1.29 (0.490) % | Ae0-24 of verinurad (excreted unchanged in urine) [8, 17]: 21.2 [14.8‐30.5] μg | CLR0-24 of verinurad [8, 17]: 13.6 mL/min | fe0-24 of verinurad [8, 17]: 0.849% | Ae0-24 of verinurad (excreted unchanged in urine) ([8]; VERU 2.5 mg once daily oral alone, day 7 or 21, geometric mean, listed as VERU): 21.2 µg | Ae0-24 of verinurad (excreted unchanged in urine) [8, 18]: 23.3 (10.1) μg | CLR0-24 of verinurad [8, 18]: 15.1 (7.29) mL/min | fe0-24 of verinurad [8, 18]: 0.932 (0.405) % | Ae0-24 of verinurad (excreted unchanged in urine) [8, 19]: 97.6 µg | CLR0-24 of verinurad [8, 19]: 15.2 mL/min | fe0-24 of verinurad [8, 19]: 0.976% | Ae0-24 of verinurad (excreted unchanged in urine) [8, 20]: 106 (44.2) μg | CLR0-24 of verinurad [8, 20]: 16.2 (5.43) mL/min | fe0-24 of verinurad [8, 20]: 1.06 (0.442) % | Ae0-24 of verinurad (excreted unchanged in urine) [8, 21]: 86.8 µg | CLR0-24 of verinurad [8, 21]: 12.4 mL/min | fe0-24 of verinurad [8, 21]: 0.868% | Ae0-24 of verinurad (excreted unchanged in urine) [8, 22]: 97.2 (49.7) μg | CLR0-24 of verinurad [8, 22]: 13.6 (5.04) mL/min | fe0-24 of verinurad [8, 22]: 0.972 (0.497) % | Increase in Ae0-24 of verinurad ([8]; verinurad 2.5 mg in the presence of febuxostat 80 mg vs alone): 41%
Compound: CC(C)(Sc1ccncc1-c1ccc(C#N)c2ccccc12)C(=O)O [verinurad, Verinurad]
Effect of febuxostat 40 mg on plasma exposure / PK parameters of verinurad 10 mg ([7]; once-daily co-administration, healthy males): no effect; also recorded: unaffected; also recorded: not influenced | Potency in inhibiting URAT1 [1]: high potency | Maximal reduction in serum urate [3, 13]: 38% | Mean maximal change from baseline in sUA at steady state [3, 13]: −37.8% | Change in sUA at 24 hours [3, 13]: −19.9% | Maximal reduction in serum urate [3, 14]: 56% | Mean maximal change from baseline in sUA at steady state [3, 14]: −56.3% | Change in sUA at 24 hours [3, 14]: −38.0% | Inhibition of the major CYPs [9]: does not inhibit | Tolerability [4]: generally well tolerated | Subjects with an increase from baseline in serum creatinine (sCr) ([4]; verinurad 2.5 mg): 3 subjects | Subjects with mild headache (only AE considered possibly related to verinurad) ([4]; verinurad 10 mg-alone group, resolved without treatment): 1 subject | Subjects with an increase from baseline in serum creatinine (sCr) ([4]; verinurad 10 mg): 2 subjects | AeUR (amount of uric acid recovered in urine) [5, 23]: 620 (485 to 755) mg | FEUA (fractional excretion of uric acid) [5, 23]: 7.55 (6.83 to 8.26) % | AeUR, % Change From baseline ([5]; VERU 2.5 mg once daily): −21.0% | CLUR, % Change From baseline ([5]; VERU 2.5 mg once daily): 10.7 (−7.92 to 29.3) % | FEUA, % Change From baseline ([5]; VERU 2.5 mg once daily): 17.2% | AeUR, % Change From baseline ([5]; VERU 10 mg once daily): −17.0% | CLUR, % Change From baseline ([5]; VERU 10 mg once daily): 65.8 (14.2, 117) % | FEUA, % Change From baseline ([5]; VERU 10 mg once daily): 105%
